Series [1] has as its target T1, Protein cereblon/Androgen receptor (Homo sapiens, UniProt P10275+Q96SW2). Description: Protac activity at CRBN/AR in human VCaP cells assessed as reduction in AR protein level at 100 nM after 3 hrs in presence of thalidomide by Western blot analysis.
For series [2], the system named is Protein cereblon/Androgen receptor (Homo sapiens), P10275+Q96SW2 [T878A]. Put plainly: Protac activity at CRBN/AR T878A mutant in human LNCaP cells assessed as reduction in AR protein level at 100 nM after 3 hrs in presence of thalidomide by Western blot analysis.
In series [3] the test system is VCaP. Description: Antitumor activity against human VCaP cells xenografted in CB17:SCID mouse assessed as reduction in AR protein level in tumor at 20 mg/kg, po measured for 6 to 24 hrs by Western blot analysis. The class given is functional, organism-based. Conditions: time 6-24 hrs. The method in brief: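 VCaP xenografts in male CB17 SCID mice grown to about 200 mm3; single oral gavage dose of 20 mg/kg in 100% PEG200; tumors collected at 6 and 24 h, RIPA lysates blotted for AR with GAPDH as loading control, band intensity normalised to loading control.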

Series [4] concerns the target T1, Protein cereblon/Androgen receptor. Description: Protac activity at CRBN/AR in human MDA-PCa-2b cells assessed as reduction in AR protein level at 1 nM after 24 hrs by Western blot analysis relative to control. Type of series: cell-based. In a few lines:
(§1)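 Western blot of AR after 24 h exposure to a concentration series in ATCC-derived cells, all with 10% FBS at 37 °C and 5% CO2: LNCaP and 22Rv1 in RPMI1640, VCaP in DMEM with Glutamax, MDA-PCa-2b in F-12K. Lysis in RIPA with protease and phosphatase inhibitors, then 4–12% SDS-PAGE and PVDF transfer. Band minus background is normalised to GAPDH.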

Series [5] shares this target. Put plainly: Protac activity at CRBN/AR in human MDA-PCa-2b cells assessed as maximal AR degradation at 1 nM after 24 hrs by Western blot analysis relative to control. Type of series: cell-based. The method in brief: as §1
The nature of series [6]: Drug distribution in CB17:SCID mouse xenografted with human VCaP cells assessed as prostate gland to plasma ratio at 20 mg/kg, po measured at 24 hrs by LCMS analysis. Type of series: ADME, organism-based. In a few lines:
(§2)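 Tumor-bearing male CB17 SCID mice (VCaP xenografts) given one 20 mg/kg oral dose in 100% PEG200, three mice per time point; plasma, tumor, liver, kidney, prostate and heart taken at 1, 6 and 24 h; tissues homogenised in water/acetonitrile, protein precipitated with cold acetonitrile, drug quantified by LC–MS/MS; ratios are tissue over plasma level.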

In series [7] the target is T1, Protein cereblon/Androgen receptor. Put plainly: Protac activity at CRBN/AR in human VCaP cells assessed as reduction in AR protein level at 3 nM after 24 hrs by Western blot analysis relative to control. Type of series: cell-based. The method in brief:
as §1

The target is the same in series [8]. Description: Protac activity at CRBN/AR in human 22Rv1 cells assessed as reduction in AR protein level at 30 nM after 24 hrs by Western blot analysis relative to control. The class given is cell-based. In a few lines: as §1
Series [9] addresses Voltage-gated inwardly rectifying potassium channel KCNH2 (Homo sapiens, UniProt Q12809). Description: Inhibition of human ERG up to 30 uM. In a few lines:
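hERG potassium channel stably expressed in HEK 293 cells; current recorded by manual patch clamp at 0.3, 1, 3, 10 and 30 μM, in duplicate, for concentration–response.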

Series [10] deals with VCaP. Description: Antitumor activity against human VCaP cells xenografted in CB17:SCID mouse assessed as reduction in AR protein level in tumor at 10 mg/kg, po for 3 days measured at 24 hrs by Western blot analysis. Type of series: functional. Particulars: 72 h, time 3 day. The method in brief: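 Male CB17 SCID mice bearing subcutaneous VCaP tumors (5 × 10^6 cells in Matrigel); dosed by oral gavage in 100% PEG200 at 10 mg/kg daily for 3 days; tumors harvested 3, 6 and 24 h post-dose, lysed in RIPA, Western blot for AR with GAPDH loading control, bands quantified by densitometry relative to loading control.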

The nature of series [11]: Drug distribution in heart of CB17:SCID mouse xenografted with human VCaP cells at 20 mg/kg, po measured at 1 hrs by LCMS analysis. The class given is ADME, organism-based. Particulars: read-out: Drug uptake. The method in brief:
as §2

Series [12] can be described thus: Drug distribution in tumor of CB17:SCID mouse xenografted with human VCaP cells at 20 mg/kg, po measured at 1 hrs by LCMS analysis. Type of series: ADME, organism-based, Neoplasm. Particulars: read-out: Drug uptake. The method in brief: as §2

The results in this text go back to ChEMBL document CHEMBL4842372, “Discovery of ARD-2585 as an Exceptionally Potent and Orally Active PROTAC Degrader of Androgen Receptor for the Treatment of Advanced Prostate Cancer” (J Med Chem, 2021).

Calls of active or inactive are those of the source. The calls are words filed in the database; no cut-off is given here.

T1 sequence (P10275 whole entry, looked up): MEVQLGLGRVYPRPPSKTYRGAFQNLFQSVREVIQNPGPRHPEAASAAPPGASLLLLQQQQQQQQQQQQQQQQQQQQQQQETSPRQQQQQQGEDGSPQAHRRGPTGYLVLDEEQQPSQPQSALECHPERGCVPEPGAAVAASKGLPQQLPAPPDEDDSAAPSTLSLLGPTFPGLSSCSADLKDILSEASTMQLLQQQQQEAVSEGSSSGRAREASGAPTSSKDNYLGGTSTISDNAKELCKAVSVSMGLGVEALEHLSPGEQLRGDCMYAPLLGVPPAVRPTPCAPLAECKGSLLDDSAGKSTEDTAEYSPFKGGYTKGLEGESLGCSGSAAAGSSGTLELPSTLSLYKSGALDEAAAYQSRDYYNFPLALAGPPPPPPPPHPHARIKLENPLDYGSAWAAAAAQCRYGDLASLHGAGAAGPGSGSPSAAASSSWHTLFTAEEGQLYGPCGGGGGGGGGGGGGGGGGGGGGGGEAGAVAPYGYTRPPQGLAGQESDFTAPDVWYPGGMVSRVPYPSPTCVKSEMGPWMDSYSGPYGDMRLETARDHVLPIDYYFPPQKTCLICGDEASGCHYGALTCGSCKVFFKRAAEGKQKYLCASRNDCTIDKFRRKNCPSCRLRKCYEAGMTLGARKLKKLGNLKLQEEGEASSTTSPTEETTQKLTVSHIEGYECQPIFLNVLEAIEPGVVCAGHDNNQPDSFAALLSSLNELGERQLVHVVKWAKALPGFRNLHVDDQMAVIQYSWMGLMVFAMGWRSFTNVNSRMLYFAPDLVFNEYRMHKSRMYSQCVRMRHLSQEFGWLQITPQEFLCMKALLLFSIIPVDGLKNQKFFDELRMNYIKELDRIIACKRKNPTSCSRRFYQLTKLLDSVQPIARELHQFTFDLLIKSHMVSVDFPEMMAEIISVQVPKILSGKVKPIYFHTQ
T1 sequence (Q96SW2 whole entry, looked up): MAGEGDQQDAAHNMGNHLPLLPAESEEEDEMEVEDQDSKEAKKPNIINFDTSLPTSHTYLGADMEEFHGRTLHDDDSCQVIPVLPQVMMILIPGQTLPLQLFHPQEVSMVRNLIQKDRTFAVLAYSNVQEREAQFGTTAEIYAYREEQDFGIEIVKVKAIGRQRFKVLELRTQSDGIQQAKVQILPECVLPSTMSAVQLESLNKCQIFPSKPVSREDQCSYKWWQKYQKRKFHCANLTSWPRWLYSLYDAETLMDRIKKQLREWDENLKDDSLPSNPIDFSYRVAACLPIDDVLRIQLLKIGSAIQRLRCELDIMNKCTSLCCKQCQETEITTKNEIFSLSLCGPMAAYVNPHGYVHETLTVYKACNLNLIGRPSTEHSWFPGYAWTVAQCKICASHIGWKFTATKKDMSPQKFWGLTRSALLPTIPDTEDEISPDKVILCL
Chain of Voltage-gated inwardly rectifying potassium channel KCNH2 (Q12809 whole entry): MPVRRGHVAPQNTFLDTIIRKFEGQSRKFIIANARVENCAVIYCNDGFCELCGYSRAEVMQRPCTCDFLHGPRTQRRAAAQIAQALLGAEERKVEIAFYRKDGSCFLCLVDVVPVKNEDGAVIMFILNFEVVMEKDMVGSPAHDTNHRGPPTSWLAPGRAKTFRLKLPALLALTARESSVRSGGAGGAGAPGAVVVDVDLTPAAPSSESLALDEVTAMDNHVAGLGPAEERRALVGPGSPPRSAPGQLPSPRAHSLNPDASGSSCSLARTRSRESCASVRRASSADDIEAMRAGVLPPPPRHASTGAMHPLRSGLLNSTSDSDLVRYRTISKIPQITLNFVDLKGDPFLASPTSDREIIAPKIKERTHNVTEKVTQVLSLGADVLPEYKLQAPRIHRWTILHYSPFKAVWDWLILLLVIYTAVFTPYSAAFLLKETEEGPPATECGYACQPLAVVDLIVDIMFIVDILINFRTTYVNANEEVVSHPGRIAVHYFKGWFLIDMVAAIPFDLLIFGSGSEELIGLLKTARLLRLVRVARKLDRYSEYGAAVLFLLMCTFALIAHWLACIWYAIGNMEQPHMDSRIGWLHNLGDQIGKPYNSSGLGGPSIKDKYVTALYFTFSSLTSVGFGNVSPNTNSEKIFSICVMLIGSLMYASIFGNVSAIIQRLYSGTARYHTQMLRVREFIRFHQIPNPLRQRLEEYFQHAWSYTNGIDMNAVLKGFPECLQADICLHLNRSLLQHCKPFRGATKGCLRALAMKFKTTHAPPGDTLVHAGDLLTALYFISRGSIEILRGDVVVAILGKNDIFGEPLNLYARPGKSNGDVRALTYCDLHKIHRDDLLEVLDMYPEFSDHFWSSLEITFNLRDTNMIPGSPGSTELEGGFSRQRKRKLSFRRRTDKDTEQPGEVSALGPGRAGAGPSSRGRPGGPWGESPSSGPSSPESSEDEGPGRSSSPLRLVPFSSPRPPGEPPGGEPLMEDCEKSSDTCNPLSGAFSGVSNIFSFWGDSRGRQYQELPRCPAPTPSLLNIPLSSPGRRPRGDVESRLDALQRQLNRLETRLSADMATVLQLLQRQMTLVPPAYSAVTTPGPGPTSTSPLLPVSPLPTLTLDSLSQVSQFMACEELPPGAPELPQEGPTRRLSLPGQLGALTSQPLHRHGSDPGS

Regarding `CN(c1ccc(C#N)c(Cl)c1)[C@H]1CC[C@H](NC(=O)c2ccc(N3CCN(C4CN(c5ccc6c(c5)C(=O)N(C5CCC(=O)NC5=O)C6=O)C4)CC3)cc2)CC1` (some centres not stated), the outcome in series [1] and in [2] was inactive. Also, the inhibition entry with VCaP [3] is “Active”. The inhibition in [4] is more than 80%; in series [7], 80%; in series [8], 80%. For the same compound, the Emax in series [5] was more than 95%. Moreover, the concentration ratio (Kp) at 24 h in [6] came to 0.5. Also, the “inhibition (INH)” value in [9] is recorded as “Not Active”. The inhibition in vivo at 10 mg/kg in the series with VCaP [10] is 78%. Besides, the concentration at 1 h turned out to be 210 ng/g in series [11] and 47 ng/g in series [12].
